ChEMBL document CHEMBL5038571, “Design and Synthesis of EZH2-Based PROTACs to Degrade the PRC2 Complex for Targeting the Noncatalytic Activity of EZH2” (J Med Chem, 2021)
The source made the active and inactive calls. The rule behind the calls is not given here.

How the values were obtained:
A549 [1] = experiment: Downregulation of […] mRNA expression in human A549 cells at 10 uM incubated for 48 hrs by qRT-PCR analysis; type: functional, cell-based
Outline: (§1)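 Cells treated 48 h. Total RNA extracted with Trizol, reverse-transcribed, and SYBR RT-qPCR run: 95 °C 30 s, then 40 cycles of 95 °C 6 s and 60 °C 20 s. mRNA normalized to the DMSO-treated group. Mean SD of three independent experiments, t-test versus DMSO.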

Pfeiffer [2] = experiment: Upregulation of CDKN2A mRNA expression in human Pfeiffer cells at 1 uM incubated for 48 hrs by qRT-PCR analysis; type: functional, cell-based
Outline: (§2)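 WSU-DLCL-2 or Pfeiffer cells treated 48 h. Trizol RNA extraction, reverse transcription, SYBR qPCR (95 °C 30 s; 40 cycles of 95 °C 6 s, 60 °C 20 s). mRNA normalized to DMSO-treated cells; mean ± SD of three independent experiments, t-test.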

[3] = biological target: T1, Protein cereblon/Histone-lysine N-methyltransferase EZH2 (Homo sapiens) (UniProt Q15910+Q96SW2); experiment: PROTAC activity at CRBN E3 ligase/EZH2 in PRC2 complex in human A2780 cells assessed as reduction in H3K27me3 level at 1 uM incubated for 48 hrs by Western blot analysis; type: cell-based
Outline: (§3)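 Cancer cell lines exposed to 1 μM compound for 48 h. Lysates immunoblotted (SDS-PAGE, nitrocellulose, 5% milk block, primary antibody overnight at 4 °C) for EZH2, SUZ12, EED, RbAp48 and H3K27me3. Bands quantified by densitometry and normalized to GAPDH.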

[4] = biological target: T1, Protein cereblon/Histone-lysine N-methyltransferase EZH2 (Homo sapiens); experiment: PROTAC activity at CRBN E3 ligase/EZH2 in PRC2 complex in human WSUDLCL2 cells assessed as downregulation of EZH2 expression at 1 uM pretreated with MLN4924 for 4 hrs followed by compound addition and measured after 48 hrs by Western blot analysis; type: cell-based
Outline: (§4)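 WSU-DLCL-2 cells pretreated 4 h with the named inhibitor, then compound added and incubated a further 48 h. EZH2, SUZ12, EED and RbAp48 measured by western blot (nitrocellulose transfer, skim-milk block, primary antibody overnight at 4 °C, chemiluminescent detection).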

Pfeiffer [5] = experiment: Upregulation of TXINP mRNA expression in human Pfeiffer cells at 1 uM incubated for 48 hrs by qRT-PCR analysis; type: functional, cell-based; outline: as §2
[6] = biological target: T1, Protein cereblon/Histone-lysine N-methyltransferase EZH2 (Homo sapiens); experiment: PROTAC activity at CRBN E3 ligase/EZH2 in PRC2 complex in human WSUDLCL2 cells assessed as induction of SUZ12 degradation at 1 uM incubated for 48 hrs by Western blot analysis relative to control; type: cell-based
Outline: (§5)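 WSU-DLCL-2 cells treated 48 h (1 μM for the single-concentration screen), lysed; SDS-PAGE, nitrocellulose transfer, 5% milk block, primary antibody 4 °C overnight, chemiluminescence. Bands quantified by densitometry, normalized to GAPDH, expressed relative to DMSO-treated cells; mean ± SD of three independent experiments, t-test.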

[7] = biological target: T1, Protein cereblon/Histone-lysine N-methyltransferase EZH2 (Homo sapiens); experiment: PROTAC activity at CRBN E3 ligase/EZH2 in PRC2 complex in human WSUDLCL2 cells assessed as increase in SUZ12 ubiquitination at 1 uM measured after 48 hrs by co-immunoprecipitation assay; type: cell-based
Outline: (§6)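 WSU-DLCL-2 cells treated with 1 μM compound for 48 h and lysed in RIPA buffer. Lysates incubated with antibodies overnight at 4 °C, then 3 h with Protein G agarose beads at 4 °C. Proteins eluted in IP buffer and ubiquitination of the target probed by immunoblot.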

MDA-MB-468 = experiment: Downregulation of CEP76 mRNA expression in human MDA-MB-468 cells at 10 uM incubated for 48 hrs by qRT-PCR analysis; type: functional, cell-based; outline: as §1
[8] = biological target: T1, Protein cereblon/Histone-lysine N-methyltransferase EZH2 (Homo sapiens); experiment: PROTAC activity at CRBN E3 ligase/EZH2 in PRC2 complex in human WSUDLCL2 cells assessed as increase in EZH2 ubiquitination at 1 uM measured after 48 hrs by co-immunoprecipitation assay; type: cell-based; outline: as §6
[9] = biological target: T1, Protein cereblon/Histone-lysine N-methyltransferase EZH2 (Homo sapiens); experiment: PROTAC activity at CRBN E3 ligase/EZH2 in PRC2 complex in human WSUDLCL2 cells assessed as downregulation of RbAp48 expression at 1 uM pretreated with MG-132 for 4 hrs followed by compound addition and measured after 48 hrs by Western blot analysis; type: cell-based; outline: as §4
[10] = biological target: T1, Protein cereblon/Histone-lysine N-methyltransferase EZH2 (Homo sapiens); experiment: PROTAC activity at CRBN E3 ligase/EZH2 in PRC2 complex in human WSUDLCL2 cells assessed as reduction in H3K27me3 level incubated for 48 hrs by Western blot analysis; type: cell-based; conditions: dose 1-10 µM; outline: as §5
A549 [11] = experiment: Antiproliferative activity against human A549 cells harboring SWI/SNF mutant assessed as inhibition of cell growth at 10 uM treated for 9 days by optical microscopic analysis; type: functional, cell-based; conditions: time 9.0 day
Outline: (§7)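 Cells seeded at 5 × 10³ per well, grown 24 h, then exposed to compound at 10 μM for 9 days with medium refreshed. Cells were photographed and counted on days 1, 3, 5, 7 and 9. For lines 1-2, EZH2-targeting or control shRNA was induced in the cells. Mean SD of three independent experiments; t-test against control.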

WSUDLCL2 [12] = experiment: Upregulation of TXINP mRNA expression in human WSUDLCL2 cells at 1 uM incubated for 48 hrs by qRT-PCR analysis; type: functional, cell-based; outline: as §2
Pfeiffer [13] = experiment: Upregulation of ADRB2 mRNA expression in human Pfeiffer cells at 1 uM incubated for 48 hrs by qRT-PCR analysis; type: functional, cell-based; outline: as §2
[14] = biological target: T1, Protein cereblon/Histone-lysine N-methyltransferase EZH2 (Homo sapiens); experiment: PROTAC activity at CRBN E3 ligase/EZH2 in PRC2 complex in human SU-DHL-6 cells assessed as reduction in H3K27me3 level at 1 uM incubated for 48 hrs by Western blot analysis; type: cell-based
Outline: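 Cells cultured in DMEM or RPMI 1640 with 10% FBS and 1% penicillin-streptomycin, 37 °C, 5% CO2; exposed to 1 μM compound for 48 h. Lysates run on SDS-PAGE and transferred to nitrocellulose. Blocked 2 h in 5% skim milk, primary antibody overnight at 4 °C, then secondary antibody. Chemiluminescent detection of PRC2 subunits and H3K27me3.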

[15] = biological target: T1, Protein cereblon/Histone-lysine N-methyltransferase EZH2 (Homo sapiens); experiment: PROTAC activity at CRBN E3 ligase/EZH2 in PRC2 complex in human A2780 cells assessed as induction of EZH2 degradation by measuring reduction in EZH2 protein level at 1 uM incubated for 48 hrs by Western blot analysis; type: cell-based; outline: as §3
WSUDLCL2 [16] = experiment: Effect on Histone H3 methylation in human WSUDLCL2 cells assessed as reduction in H3K27me1 levels at upto 10 uM incubated for 48 hrs by Western blot analysis; type: functional, cell-based; conditions: dose microM <=10, time 48.0 hrs
Outline: (§8)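 Lysates run on SDS-PAGE and transferred to nitrocellulose. Membranes blocked with 5% skim milk for 2 h, primary antibody applied overnight at 4 °C, then secondary antibody and chemiluminescent detection of histone H3 methylation marks.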

NCI-H1299 = experiment: Downregulation of […] mRNA expression in human NCI-H1299 cells at 10 uM incubated for 48 hrs by qRT-PCR analysis; type: functional, cell-based; outline: as §1
A549 [17] = experiment: Antiproliferative activity against EZH2-knockdown human A549 cells assessed as inhibition of cell growth at 10 uM treated for 9 days by optical microscopic analysis; type: functional, cell-based; conditions: time 9.0 day; outline: as §7
WSUDLCL2 [18] = experiment: Inhibition of PRC2 in human WSUDLCL2 cells assessed as suppression H3K27 dimethylation incubated for 48 hrs by Western blot analysis; type: cell-based; outline: as §8
A549 [19] = experiment: Downregulation of CENPK mRNA expression in human A549 cells at 10 uM incubated for 48 hrs by qRT-PCR analysis; type: functional, cell-based; outline: as §1

T1 sequence (Q15910 whole entry, looked up): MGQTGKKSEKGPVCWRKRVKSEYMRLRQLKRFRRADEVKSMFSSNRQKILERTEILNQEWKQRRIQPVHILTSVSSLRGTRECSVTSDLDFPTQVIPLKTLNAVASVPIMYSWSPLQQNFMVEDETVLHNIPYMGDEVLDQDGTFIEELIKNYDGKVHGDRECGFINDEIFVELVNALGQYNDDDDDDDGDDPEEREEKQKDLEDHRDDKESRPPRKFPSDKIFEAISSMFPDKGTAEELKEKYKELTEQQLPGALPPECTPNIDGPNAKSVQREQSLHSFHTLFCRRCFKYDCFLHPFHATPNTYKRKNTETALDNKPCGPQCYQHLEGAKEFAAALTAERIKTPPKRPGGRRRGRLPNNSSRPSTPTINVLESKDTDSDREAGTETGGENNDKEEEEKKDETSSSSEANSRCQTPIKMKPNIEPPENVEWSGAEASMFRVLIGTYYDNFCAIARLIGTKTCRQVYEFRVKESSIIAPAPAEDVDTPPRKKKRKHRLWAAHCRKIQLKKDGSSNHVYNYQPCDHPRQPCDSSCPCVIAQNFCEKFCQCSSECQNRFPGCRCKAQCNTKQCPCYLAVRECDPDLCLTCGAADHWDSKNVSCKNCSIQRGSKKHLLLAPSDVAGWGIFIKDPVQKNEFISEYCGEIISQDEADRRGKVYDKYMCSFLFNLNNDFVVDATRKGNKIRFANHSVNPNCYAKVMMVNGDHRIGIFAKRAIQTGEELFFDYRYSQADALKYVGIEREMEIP
T1 sequence (Q96SW2 whole entry, looked up): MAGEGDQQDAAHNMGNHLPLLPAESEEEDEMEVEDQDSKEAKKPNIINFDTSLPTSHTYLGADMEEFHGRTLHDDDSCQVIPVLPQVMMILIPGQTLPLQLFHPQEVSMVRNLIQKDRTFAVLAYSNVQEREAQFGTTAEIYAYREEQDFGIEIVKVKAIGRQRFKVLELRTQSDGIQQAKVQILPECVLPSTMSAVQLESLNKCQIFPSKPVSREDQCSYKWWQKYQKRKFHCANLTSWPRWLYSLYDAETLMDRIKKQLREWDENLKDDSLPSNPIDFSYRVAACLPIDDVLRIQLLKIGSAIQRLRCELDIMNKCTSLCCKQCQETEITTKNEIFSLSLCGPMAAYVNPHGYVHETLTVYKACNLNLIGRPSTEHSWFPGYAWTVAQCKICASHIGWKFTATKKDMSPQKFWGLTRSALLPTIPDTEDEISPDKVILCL

Activity [3]: Active | Activity [4]: inactive | Activity [6]: 81% | Activity [7]: Active | Activity [8]: Active | Activity [9]: inactive | Activity [10]: Dose-Dependent Effect | Activity [14]: Active | Activity [15]: Active
SMILES: CCN(c1cc(-c2ccc(CN3CCN(CCCCCCCOc4cccc5c4C(=O)N(C4CCC(=O)NC4=O)C5=O)CC3)cc2)cc(C(=O)NCc2c(C)cc(C)[nH]c2=O)c1C)C1CCOCC1 (stereo unspecified)
Activity (A549 [1]): Active | Activity (Pfeiffer [2]): inactive | Activity (Pfeiffer [5]): inactive | Activity (MDA-MB-468): Active | Activity (A549 [11]): Active | Activity (WSUDLCL2 [12]): inactive | Activity (Pfeiffer [13]): Active | Activity (WSUDLCL2 [16]): inactive | Activity (NCI-H1299): Active | Activity (A549 [17]): Active | inhibition (WSUDLCL2 [18]): Dose-Dependent Effect | Activity (A549 [19]): Active
